# Results from PMC3428514 (Molecular cell, 2012).
# Peptide text beside a SMILES is read from it.
# Columns and labels:
# caspase-8 = caspase-8 (Homo sapiens, UniProt Q14790); assay: caspase-8 dimerization by Superdex 200 gel filtration; assay type: biochemical; settings: 10 μM, 15 minutes at 30°C
# How it was run: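 Recombinant caspase-8 (100 nM) incubated 15 min at 30°C with test compound at 10 μM, DMSO, or 10 μM Ac-VAD-CHO, then run on Superdex 200 gel filtration. Collected fractions analysed by SDS-PAGE with Coomassie Blue staining, and caspase activity measured in each fraction.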
# Cdc25B = settings: read-out: IC50, Cdc25B; ref Vogt et al., 2003; cited from earlier work
# X-IAP = settings: read-out: IC50, X-IAP; ref Glover et al., 2003; cited from earlier work
# Chain of caspase-8 (Q14790 217-479, species assumed): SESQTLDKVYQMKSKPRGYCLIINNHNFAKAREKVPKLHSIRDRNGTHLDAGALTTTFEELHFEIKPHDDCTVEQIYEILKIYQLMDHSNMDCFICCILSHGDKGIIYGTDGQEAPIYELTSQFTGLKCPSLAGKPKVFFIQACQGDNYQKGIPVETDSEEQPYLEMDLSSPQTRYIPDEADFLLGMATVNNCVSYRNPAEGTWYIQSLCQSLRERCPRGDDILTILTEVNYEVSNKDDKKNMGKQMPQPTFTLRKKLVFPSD
Compound,effect on caspase-8 dimerization (caspase-8),IC50 (Cdc25B),IC50 (X-IAP)
CC(=O)N[C@H](C(=O)N[C@@H](C)C(=O)N[C@H](C=O)CC(=O)O)C(C)C [Ac-VAD-CHO] (Ac-Val-Ala-Asp-aldehyde),shift to the dimeric species,,
CSC(=S)NN=C(c1ccccn1)c1ccccn1.[Cu][Br] [Comp-C],,> 10 µM,> 10 µM
